Measured values reported in ChEMBL document CHEMBL3120085 (J Med Chem, 2014).

How the values were obtained:
[1] = Apparent passive permeability from apical to basolateral side in dog RRCK cells; type: ADME, cell-based, Canis lupus familiaris, MDCKII-LE; conditions: MDCK
Summary of the method: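 Passive A→B permeability measured across RRCK cells, a low-transporter line isolated from MDCK cells.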

[2] = Oral bioavailability in rat at 5 mg/kg; type: ADME, organism-based; conditions: in vivo
Summary of the method: (§1)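 F from mean AUC0−∞ after single doses: rat 1 mg/kg iv and 5 mg/kg po (n = 3/dose, or iv n = 2); monkey 1 mg/kg iv and 30 mg/kg po, n = 2/dose.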

[3] = Ratio of unbound drug level in brain homogenate to plasma in rat at 1 mg/kg, sc; type: ADME, organism-based; parameters: dose 1 mg/kg, route subcutaneous
[4] = Ratio of unbound drug level in brain homogenate to plasma in rat at 1 mg/kg, sc after 4 hrs; type: ADME, organism-based; parameters: dose 1 mg/kg, route subcutaneous
Summary of the method: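 Rat neuropharmacokinetic study, single 1 mg/kg sc dose, n = 2 per time point. Ratio derived from AUC0−4 of unbound brain versus unbound plasma concentration. Unbound concentrations were corrected using the unbound fraction measured in brain homogenate and in plasma.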

[5] = Oral bioavailability in monkey at 30 mg/kg; type: ADME, organism-based, Macaca mulatta; conditions: rhesus monkey, in vivo; summary of the method: as §1
[6] = Volume of distribution at steady state in monkey; type: ADME, organism-based, Macaca mulatta; conditions: rhesus monkey, in vivo; read-out: Vdss
[7] = Volume of distribution at steady state in rat; type: ADME, organism-based; conditions: in vivo, read-out: Vdss

| Papp A→B [1] | SMILES | further results |
| --- | --- | --- |
| 21.5 ×10⁻⁶ cm/s | Cc1ccnnc1-c1nn(C)c2nc(OCc3ccccn3)cnc12 |  |
| 21 ×10⁻⁶ cm/s | C[C@@H]1CCCN1C(=O)c1nn(C)c2nc(OCc3ccccn3)ccc12 | bioavailability [2]: 0.4%; Kp uu [3]: 1.01 |
| 19.8 ×10⁻⁶ cm/s | CCC(C)NC(=O)c1nn(C)c2nc(OCc3cccc(C)n3)ccc12 (stereo not given) |  |
| 31.5 ×10⁻⁶ cm/s | CCN(CC)C(=O)c1nn(C)c2nc(OCc3ccccn3)cnc12 | bioavailability [2]: 35%; Kp uu [3]: 0.51 |
| 21 ×10⁻⁶ cm/s | Cc1ccncc1-c1nn(C)c2nc(OCc3ccccn3)cnc12 | bioavailability [2]: 28%; Kp uu at 4 h [4]: 2; bioavailability [5]: 67%; Vd [6]: 0.69 L/kg; Vd [7]: 1.3 L/kg |
| 28.5 ×10⁻⁶ cm/s | Cc1cccnc1-c1nn(C)c2nc(OCc3ccccn3)cnc12 |  |
| 13.8 ×10⁻⁶ cm/s | CCn1nc(-c2cnccc2C)c2ncc(OCc3ccccn3)nc21 |  |
| 0.78 ×10⁻⁶ cm/s | Cn1nc(-c2ccccc2)c2ccc(OCc3ccccn3)nc21 |  |
| 14.1 ×10⁻⁶ cm/s | Cc1c(Cl)cncc1-c1nn(C)c2nc(OCc3ccccn3)cnc12 |  |
| 28.7 ×10⁻⁶ cm/s | Cn1nc(-c2ncccc2OC(F)F)c2ncc(OCc3ccccn3)nc21 |  |
| 22.5 ×10⁻⁶ cm/s | Cn1nc(-c2cccnc2)c2ncc(OCc3ccccn3)nc21 |  |
| 21.4 ×10⁻⁶ cm/s | Cn1nc(-c2cnccc2C(F)(F)F)c2ncc(OCc3ccccn3)nc21 |  |
| 14.4 ×10⁻⁶ cm/s | Cc1c(-c2nn(C)c3nc(OCc4ccccn4)cnc23)cnn1C |  |
| 11.7 ×10⁻⁶ cm/s | Cn1nc(-c2ccccn2)c2ccc(OCc3ccccn3)nc21 |  |
| 19.6 ×10⁻⁶ cm/s | Cc1ccncc1-c1nn(C2CC2)c2nc(OCc3ccccn3)cnc12 |  |
| 24.4 ×10⁻⁶ cm/s | Cn1nc(-c2cccnc2)c2ccc(OCc3ccccn3)nc21 |  |
